# S100A4 MyoIIA = S100A4-myosin IIA interaction inhibition; P26447; S100A4/TAMRA-MyoIIA peptide fluorescence polarization; inhibition, % at 10.7 µM; 360,000 compounds, 0.14% hits;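 active means mean inhibition of at least 70% across replicates, with every replicate also reaching that level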
# Target sequence (P26447 whole entry, looked up): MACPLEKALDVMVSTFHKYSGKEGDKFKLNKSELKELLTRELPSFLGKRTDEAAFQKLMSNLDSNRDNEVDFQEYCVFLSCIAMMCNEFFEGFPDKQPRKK
#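 System – human S100A4 monomer protein, biochemical binding assay · Buffer or medium – Calcium-containing HEPES buffer, pH 7.2 · Timing – 5 min between mix addition and reading · Also added – TAMRA-labelled myosin IIA heavy-chain peptide probe, 5 nM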
# E-selectin induc = E-selectin induction on HUVECs. P16581. HUVEC E-selectin immunofluorescence imaging; normalized: neutral wells 0, TNF-alpha wells 100. activation, % at 7.58 µM. 260,000 compounds, 0.37% hits. AID 686992;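 active means mean E-selectin-positive cell signal at least 10% of the positive control, reached in at least 60% of replicates, without over 20% cell loss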
#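 Test system: HUVEC | Signal: Immunofluorescence imaging | Read-out: Percent E-selectin-positive cells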
# miR122 inh = inhibitors of miR-122 in Huh7 cells | Huh7 miR-122 Renilla luciferase sensor, 48 h; neutral wells = 0, positive control = 100 | activation (reporter increase), % at 12.5 µM | 340,000 compounds, 0.3% hits | AID 602342;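 active means mean replicate activation score at least 90 and every replicate individually at or above 90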;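 further: higher luciferase means less miR-122 activity so hits act as miR-122 inhibitors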
# SIRT5 inh = blocks human SIRT5 desuccinylation of peptide; Q9NXA8; Purified SirT5, succinyl-peptide AMC, trypsin-coupled fluorescence; inhibition, % at 15 µM; 330,000 compounds, 1.1% hits; AID 652115; in the data active means inhibition above about 15%
# Target sequence (Q9NXA8 whole entry, looked up): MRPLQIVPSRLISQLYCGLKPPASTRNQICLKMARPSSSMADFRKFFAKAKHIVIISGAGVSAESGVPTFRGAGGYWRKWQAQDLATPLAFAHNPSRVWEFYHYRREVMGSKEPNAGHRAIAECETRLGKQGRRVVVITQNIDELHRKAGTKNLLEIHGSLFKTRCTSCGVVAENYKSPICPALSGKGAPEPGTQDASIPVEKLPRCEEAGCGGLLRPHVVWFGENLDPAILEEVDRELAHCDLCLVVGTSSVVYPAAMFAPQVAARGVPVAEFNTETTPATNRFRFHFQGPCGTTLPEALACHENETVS
# FGF22 binding-1 = binders of recombinant human FGF22 by thermal shift; SYPRO orange fluorescence; percent of sucrose octasulfate shift, DMSO zero; activity (Tm shift, normalised), % at 9.99 µM; 340,000 compounds, 1.5% hits;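 active means mean Tm shift, scaled 0 neutral to 100 positive control, at about 1.3% or above, every replicate too, limit read from the data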
# Target sequence (Q9HCT0 whole entry, looked up): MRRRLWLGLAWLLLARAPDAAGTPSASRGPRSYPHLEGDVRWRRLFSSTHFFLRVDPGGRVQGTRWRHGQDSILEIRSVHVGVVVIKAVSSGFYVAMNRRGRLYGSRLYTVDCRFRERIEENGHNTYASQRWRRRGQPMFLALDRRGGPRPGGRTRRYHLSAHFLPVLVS
# FGF22 binding-2 = binders of human FGF22 by thermal shift; AID 720646; shares compounds with FGF22 binding-1; 1,000 compounds, 2% hits; recombinant FGF22 thermal shift, SYPRO orange fluorescence; thermal shift activity, °C (ΔTm) at 38 µM;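 active means fitted rise in melting shift crosses a set limit at or below the top valid dose tested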
# FGF22 TSA = binds human FGF22 shifting its melting temperature; shares compounds with FGF22 binding-1; Thermal shift assay, SYPRO orange, melting temperature shift; Tm shift (activity), % at 38 µM; 50 tested, under 10 active;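 active means compounds whose fitted dose curve of melting temperature shift rises past a set threshold within the tested doses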
# TSA no protein = compound-only SYPRO artifact for FGF22 binders. shares compounds with FGF22 binding-1. compound-only SYPRO orange thermal shift counter-screen, no protein. AC50, µM (highest dose often 38 µM). 1,000 compounds, 2% hits;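 active means rising signal whose fitted curve reaches the 0.54 level within the top valid dose, showing a melting point, actives reach about 13 µM in these data; inactive means the rest, including activity in the opposite direction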; further: value is where the raw curve crosses a fixed level and not half-maximal
# Numbers stand for hits; . = inactive; / = no result shown; ! = a repeat was not active. Hits are enriched below; roughly 2.5% of the tested compounds scored in any of these assays.
SMILES,S100A4 MyoIIA,E-selectin induc,miR122 inh,SIRT5 inh,FGF22 binding-1,FGF22 binding-2,TSA no protein,others
O=[N+]([O-])c1ccc(/C=N/Nc2nc(NCc3ccccc3)nc(N3CCOCC3)n2)cc1,.,/,/,.,.,/,/,
OC[C@H]1[C@@H](c2ccc(-c3ccccc3F)cc2)[C@H]2CN(Cc3cccnc3)CCCCN21,.,.,.,.,.,/,/,
COCC(=O)N1CC[C@@H]2[C@H](CO)Nc3ccc(C#Cc4ccc(OC)cc4)cc3[C@@H]21,.,.,.,.,.,/,/,
N#Cc1ccccc1NC(=O)CN1C(=O)NC2(CCCC2)C1=O,.,.,.,.,.,/,/,
CCNC(=O)C[C@@H]1CC[C@H]2[C@H](COc3ccc(NC(=O)Nc4ccc(Cl)cc4)cc3C(=O)N2C)O1,.,.,.,.,1.2,.,.,FGF22 TSA=.
CCc1ccc(N2CC(C(=O)OCC(=O)NC3CC3)CC2=O)cc1 (centres undefined),.,.,.,/,/,/,/,
O=C(Nc1ccc(C(=O)O)cc1)Nc1ccc([N+](=O)[O-])cc1,.,.,.,.,1.9,.,.,
C[C@H]1CN([C@@H](C)CO)C(=O)Cc2cc(NC(=O)Nc3ccc(C(F)(F)F)cc3)ccc2O[C@H]1CN(C)S(=O)(=O)c1cn(C)cn1,.,.,.,.,.,/,/,
C[C@@H]1CN([C@@H](C)CO)C(=O)c2cc(NC(=O)C3CCCCC3)ccc2O[C@@H](C)CCCCO[C@H]1CN(C)S(=O)(=O)c1cccs1,.,.,.,.,.,/,/,
COc1cccc(/C=N/NC(=O)C(=O)N/N=C/c2cccc(OC)c2OC)c1OC,.,/,.,.,.,/,/,
CN(C)C(=O)C[C@H]1CC[C@@H]2[C@H](COC[C@H](O)CN2S(=O)(=O)c2ccccc2)O1,.,.,.,.,.,/,/,
Cc1nc2ccc(NC(=O)C3COc4ccccc4O3)cc2s1 (centres undefined),.,.,.,.,.,/,/,
O=C(Nc1cc(Cl)cc(Cl)c1)N[C@@H]1CC[C@@H](CCNS(=O)(=O)c2cccc(F)c2)O[C@H]1CO,.,.,/,.,2.6,.,.,FGF22 TSA=.
O=C(COC(=O)Cc1ccc(Cl)cc1)NCc1ccc(F)cc1,.,/,.,.,.,/,/,
CN(Cc1cc(=O)n2ccsc2n1)C1CCCCC1,.,/,/,.,.,/,/,
CC(C)NC(=O)N(C)C[C@H]1OCCCC[C@H](C)Oc2ccc(NC(=O)c3ccccc3)cc2C(=O)N([C@@H](C)CO)C[C@H]1C,.,.,.,.,.,/,/,
CC1(C(=O)NS(=O)(=O)Cc2cccc(Cl)c2)CCN1C(=O)C1(c2ccc(Cl)cc2)CCC1 (centres undefined),.,.,.,.,1.5,/,.,
CCC(C)NS(=O)(=O)c1ccc(S(=O)(=O)N2CC=C(c3ccc(F)cc3)CC2)cc1 (centres undefined),.,.,/,.,14,.,.,
CC(C)C#Cc1ccc2c(c1)O[C@H](CN(C)C(=O)C1CCC1)[C@@H](C)CN([C@@H](C)CO)S2(=O)=O,/,.,.,/,/,/,/,
S=c1[nH]c2cc3ccccc3cc2[nH]1,.,.,/,.,2.1,.,.,
O=C(N[C@H]1CC[C@@H](CCNS(=O)(=O)c2ccc(F)cc2)O[C@H]1CO)c1ccccn1,.,.,/,.,1.4,.,.,
O=C(Nc1ccc(S(=O)(=O)NCc2ccccc2)cc1)c1ccccc1[N+](=O)[O-],.,.,/,.,2.4,.,.,
O=C(Cc1c[nH]c2ccccc12)N1CCN(S(=O)(=O)c2cccc(Cl)c2Cl)CC1,.,/,.,.,2.9,.,.,
CC(C)NC(=O)Nc1ccc2c(c1)C(=O)N([C@@H](C)CO)C[C@@H](C)[C@H](CN(C)Cc1ccncc1)OCCCC[C@@H](C)O2,.,.,.,.,.,/,/,
CCc1ccc(N2CC(C(=O)OCC(=O)Nc3ccc(C#N)cc3)CC2=O)cc1 (centres undefined),.,.,/,.,1.6,.,.,
SMILES,S100A4 MyoIIA,E-selectin induc,miR122 inh,SIRT5 inh,FGF22 binding-1,FGF22 binding-2,TSA no protein,others
COc1cc(/C=N/NC(=O)c2[nH]nc3c2CCc2ccccc2-3)ccc1O,.,/,.,.,1.7,.,.,
CCN1CCN(CCCN(Cc2ccco2)C(=S)Nc2ccc(Cl)cc2)CC1,.,.,.,.,.,/,/,
C/C=C/c1ccc2c(c1)O[C@@H](CN(C)C(=O)Nc1cccc(F)c1)[C@@H](C)CN([C@@H](C)CO)S2(=O)=O,.,.,.,.,1.5,.,.,
O=C1Nc2ccccc2/C1=C/c1ccccc1Cl,.,.,.,.,.,/,/,
NS(=O)(=O)c1cc(C(=O)NC2CCSc3ccccc32)ccc1Cl (centres undefined),.,/,.,43,1.8,.,.,
Nc1ccccc1N=Nc1ccccc1N,.,.,.,/,2.5,.,.,
CCCN(CCC)CC(C)(C)NS(=O)(=O)c1ccc(Cl)cc1,.,.,.,/,1.4,.,.,
O=C(NCc1ccccc1)[C@]1(CCS(=O)(=O)c2ccccc2)N=C(c2ccc(OCCCO)cc2)O[C@@H]1c1ccccc1,.,/,/,.,.,/,/,
O=C(C[C@@H]1C[C@@H]2c3cc(NC(=O)Nc4ccccc4F)ccc3O[C@@H]2[C@H](CO)O1)NCC1CC1,.,.,.,.,.,/,/,
CCC(=O)Nc1ccc2c(c1)C(=O)N(C)C[C@@H](OC)[C@@H](C)CN(C(=O)CN1CCOCC1)[C@@H](C)CO2,/,.,.,/,/,/,/,
C[C@H](CO)N1C[C@H](C)[C@@H](CN(C)C(=O)C2CCCCC2)Oc2ncc(-c3cccnc3)cc2C1=O,/,.,.,/,/,/,/,
Nc1cccc(Nc2ccccc2)c1,.,.,/,.,.,/,/,
Cc1c(/C=N\NC(=O)c2cccc(F)c2)cnn1C,.,.,.,.,2.0,.,.,
CCOc1ccc(-c2cc(C(=O)N/N=C/c3cccnc3)c3ccccc3n2)cc1,.,.,.,.,2.5,.,.,
Cc1ccc(C)c(N2CCN(C(=O)C34CC5CC(C3)CC(n3nnc(C)n3)(C5)C4)CC2)c1,.,/,/,.,16,.,.,
CC(=O)N1[C@H](C(=O)N2CCCCC2)[C@@H](CO)[C@@H]2Cn3c(ccc(C4=CCCCC4)c3=O)[C@@H]21,.,.,.,.,.,/,/,
Cc1[nH]c2ccccc2c1/C=N/NC(=O)c1cccc(F)c1,.,.,.,.,2.0,.,.,
C[C@@H]1CN([C@H](C)CO)C(=O)c2cccc(NC(=O)C3CCOCC3)c2O[C@@H]1CN(C)S(=O)(=O)c1cn(C)cn1,.,.,.,.,.,/,/,
